Experimental findings from ChEMBL document CHEMBL3272265, “Interferon inducing activities of derivatives of 1,3-dimethyl-4-(3-dimethylaminopropylamino)-1H-pyrazolo(3,4-b)quinoline and related compounds” (J Med Chem, 1976) are described below.

Calls of active or inactive are those of the source. The calls are words filed in the database; no cut-off is given here.

One data set has as its system Mus musculus. The data set can be described thus: Induction of interferon level >= 32 units/mL in ip dosed CD-1 mouse serum after 18 to 20 hrs by vesicular stomatitis virus plaque reduction assay. The class given is functional. The conditions noted are these: CD-1, Serum, read-out: MED. In short, it runs like this: (§1)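 Female CD-1 mice (15 g; at least three per dose) received compound dissolved or suspended in sterile distilled water, orally or ip. They were bled 18–20 hr later and sera pooled. Interferon was titrated by plaque reduction in mouse L cells challenged with vesicular stomatitis virus, with an NIAID reference mouse interferon standard. MED was the lowest dose giving ≥32 units/ml. Top doses were 400 mg/kg po and 300 mg/kg ip.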
For orientation: Plaques are areas of infected cells; plaque reduction assays count them against a control.
For `COc1ccc2c(NCCCN(C)C)c3c(C)nn(C)c3nc2c1.Cl`, the minimal effective dose came to 50 mg/kg. With `Cc1nn(C)c2nc3ccccc3c(NCCCN(C)CCCN(C)C)c12.Cl`, the minimal effective dose is more than 300 mg/kg. For `Cc1nn(C)c2nc3ccccc3c(CNCCCN(C)C)c12.Cl`, the minimal effective dose was not below 300 mg/kg. The same measure, in the same setting: the figure for `Cc1nn(C)c2nc3ccccc3c(NCCCN)c12.Cl` is not below 300 mg/kg. Consider `COc1cccc2c(NCCCN(C)C)c3c(C)nn(C)c3nc12.Cl`, for which the minimal effective dose is 50 mg/kg. Consider `COc1cccc2nc3c(c(C)nn3C)c(NCCCN(C)C)c12.Cl`, for which the minimal effective dose came to 100 mg/kg. For `COc1cc(OC)c2c(NCCCN(C)C)c3c(C)nn(C)c3nc2c1.Cl`, the minimal effective dose worked out at 25 mg/kg. Still for that read-out and setting: under `Cc1nn(C)c2nc3cc(CO)ccc3c(NCCCN(C)C)c12.Cl` stands 100 mg/kg.

Consider `Cc1nn(C)c2nc3ccccc3c(NCCCCNc3c4ccccc4nc4c3c(C)nn4C)c12`, for which the minimal effective dose was not below 300 mg/kg. Turning to `Cc1nn(C)c2nc3ccccc3c(NCCCN3CCN(C)CC3)c12.Cl`, the minimal effective dose amounted to 300 mg/kg.

`Cc1nn(C)c2nc3ccccc3c(NCCCNC(C)C)c12.Cl`: the minimal effective dose was not below 300 mg/kg.

For `Cc1nn(C)c2nc3ccccc3c(NN3CCN(C)CC3)c12.Cl`, the minimal effective dose was found to be 300 mg/kg. Regarding `Cc1nn(C)c2nc3cc4ccccc4cc3c(NCCCN(C)C)c12.Cl`, the minimal effective dose came to 100 mg/kg. Regarding `CCN1CCCC(Nc2c3ccccc3nc3c2c(C)nn3C)C1.Cl` (centres undefined), the minimal effective dose was not below 300 mg/kg. Consider `Cc1nn(C)c2nc3ccccc3c(NCCCN3CCNCC3)c12.Cl`, for which the minimal effective dose was determined as 100 mg/kg. As to `Cc1nn(C)c2nc3ccccc3c(NCCCNC(C)(C)C)c12.Cl`, the minimal effective dose is not below 300 mg/kg.

For `Cc1nn(C)c2nc3ncccc3c(NCCCN(C)C)c12.Cl`, the minimal effective dose is not below 300 mg/kg.

The next data set relates to Mus musculus. The data set can be described thus: Induction of interferon level >= 32 units/mL in po dosed CD-1 mouse serum after 18 to 20 hrs by vesicular stomatitis virus plaque reduction assay. The class given is functional. The conditions noted are these: CD-1, Serum, read-out: MED. The essentials: as §1
As to `Cc1nn(C)c2nc3ccccc3c(NCCCCCCN(C)C)c12.Cl`, the minimal effective dose is 200 mg/kg. In the case of `COc1ccc2c(NCCCN(C)C)c3c(C)nn(C)c3nc2c1.Cl`, the minimal effective dose was found to be 50 mg/kg. As to `Cc1cc(C)c2nc3c(c(C)nn3C)c(NCCCN(C)C)c2c1.Cl`, the minimal effective dose was 400 mg/kg. In the case of `CN(C)CCCNc1c2ccccc2nc2c1cnn2C.Cl`, the minimal effective dose was 200 mg/kg. Still for that read-out and setting: under `Cc1nn(C)c2nc3ccc(F)cc3c(NCCCN(C)C)c12.Cl` stands not below 400 mg/kg; under `COc1cccc2c(NCCCN(C)C)c3c(C)nn(C)c3nc12.Cl`, 100 mg/kg. Regarding `CCN(CC)CC(O)CNc1c2ccccc2nc2c1c(C)nn2C.Cl` (centres undefined), the minimal effective dose stood at 400 mg/kg. The same measure, in the same setting: the figure for `COc1cccc2nc3c(c(C)nn3C)c(NCCCN(C)C)c12.Cl` is 100 mg/kg; for `CN(C)CCCNc1c2ccccc2nc2c1ccn2C` it is 200 mg/kg.

`COc1cc(OC)c2c(NCCCN(C)C)c3c(C)nn(C)c3nc2c1.Cl`: the minimal effective dose was 25 mg/kg. Still for that read-out and setting: the figure for `Cc1nn(C)c2nc3cc(CO)ccc3c(NCCCN(C)C)c12.Cl` is 200 mg/kg; for `Cc1nn(C)c2nc3ccccc3c(NCCCN3CCCC3)c12.Cl` it is 200 mg/kg. With `Cc1nn(C)c2nc3cc(F)ccc3c(NCCCN(C)C)c12.Cl`, the minimal effective dose is not below 100 mg/kg.

`Cc1nn(C)c2nc3ccccc3c(NCCN(C)C)c12.Cl`: the minimal effective dose stood at 400 mg/kg. With `Cc1nn(C)c2nc3ccccc3c(NCCCCN(C)C)c12.Cl`, the minimal effective dose was 200 mg/kg.

Another data set concerns Mus musculus. The data set can be described thus: Induction of interferon level in CD-1 mouse serum at 300 mg/kg, ip after 18 to 20 hrs by vesicular stomatitis virus plaque reduction assay. The format is functional, organism-based. More on the design: dose 300 mg/kg.
Details: not given
The essentials:
(§2)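 Dosing was oral or ip in 15-g female CD-1 mice, at least three per dose level, with compound in sterile distilled water as a solution or suspension. Pooled sera were collected 18–20 hr after dosing. Interferon units/ml were quantified by a plaque reduction assay on mouse L cells with vesicular stomatitis virus challenge, run against an NIAID reference mouse interferon standard.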
As to `Cc1nn(C)c2nc3ccccc3c(N3CCCCC3CCN(C)C)c12` (centres undefined), the outcome was inactive.

As to `Cc1nn(C)c2nc3ccccc3c(NCCCN(CCO)CCO)c12`, the outcome was inactive. As for `Cc1nn(C)c2nc3ccccc3c(NCCCNC=O)c12`, the result was inactive. On to `Cc1n[nH]c2nc3ccccc3c(NCCCN(C)C)c12`, for which the outcome was inactive. Regarding `Cc1nn(C)c2nc3ccc(O)cc3c(NCCCN(C)C)c12`, the outcome was inactive. As to `Cc1nn(C)c2nc3cc([N+](=O)[O-])ccc3c(NCCCN(C)C)c12`, the result was inactive. Take `Cc1nn(C)c2nc3cc(C(=O)NCCCN(C)C)ccc3c(NCCCN(C)C)c12`: the result was inactive. On to `Cc1nn(C)c2nc3ccc(S(=O)(=O)NCCCN(C)C)cc3c(NCCCN(C)C)c12`, for which the outcome was inactive.

Consider `Cc1nn(CC(=O)NCCCN(C)C)c2nc3ccccc3c(NCCCN(C)C)c12`, for which the result was inactive. With `COc1ccc(-n2nc(C)c3c(NCCCN(C)C)c4ccccc4nc32)cc1`, the outcome was inactive. `Cc1nn(C)c2nc3c(Cl)cccc3c(NCCCN(C)C)c12`: the result was inactive. Take `Cc1nn(C)c2nc3ccccc3c(NCc3ccccc3N(C)C)c12`: the result was inactive. As for `COC(=O)CCCNc1c2ccccc2nc2c1c(C)nn2C`, the outcome was inactive. `Cc1nn(C)c2nc3ccc(S(N)(=O)=O)cc3c(NCCCN(C)C)c12`: the result was inactive. As to `Cc1nn(C)c2nc3ncncc3c(NCCCN(C)C)c12`, the outcome was inactive.

With `Cc1cc(Nc2ccccc2C(=O)NCCCN(C)C)n(C)n1`, the outcome was inactive. Regarding `Cc1nn(C)c2nc3cc(C(=O)O)ccc3c(NCCCN(C)C)c12`, the result was inactive. `CN(C)CCCNc1ccnc2ccccc12`: the outcome was inactive. Consider `Cc1nn(C)c2nc3ccc(S(=O)(=O)O)cc3c(NCCCN(C)C)c12`, for which the result was inactive. Regarding `Cc1nn(-c2ccc(C(=O)O)cc2)c2nc3ccccc3c(NCCCN(C)C)c12`, the result was inactive. With `Cc1nn(C)c2nc3ccccc3c(NCCCC(=O)O)c12`, the result was inactive. Consider `Cc1nn(C)c2nc3ccccc3c(CCNCCCNCCCN(C)C)c12`, for which the outcome was inactive. Still for that read-out and setting: the entry for `Cc1cc(NCCCNc2c3ccccc3nc3c2c(C)nn3C)n(C)n1` is “inactive”; for `CC(=O)Nc1ccc2nc3c(c(C)nn3C)c(NCCCN(C)C)c2c1` it is “inactive”.

In the case of `COC(=O)c1ccc2c(NCCCN(C)C)c3c(C)nn(C)c3nc2c1`, the outcome was inactive. In the case of `Cc1cc(Nc2c3ccccc3nc3c2c(C)nn3C)n(C)n1`, the outcome was inactive.

For `Cc1nn(C)c2nc3ccc(N)cc3c(NCCCN(C)C)c12`, the outcome was inactive. Regarding `Cc1nn(C)c2nc3cccc(N)c3c(NCCCN(C)C)c12`, the result was inactive.

For the compound `Cc1nn(C)c2nc3cc(O)ccc3c(NCCCN(C)C)c12`, the result was inactive. For the compound `Cc1nn(C)c2nc3ccccc3c(NC34CC5CC(CC(C5)C3)C4)c12`, the result was inactive.

For `CNCc1c2ccccc2nc2c1c(C)nn2C`, the result was inactive. As for `Cc1nn(-c2ccccc2)c2nc3ccccc3c(NCCCN(C)C)c12`, the result was inactive.

Consider `Cc1nn(CC(=O)O)c2nc3ccccc3c(NCCCN(C)C)c12`, for which the result was inactive.

As for `Cc1cc(Nc2ccccc2CNCCCN(C)C)n(C)n1`, the outcome was inactive. On to `Cc1nn(C)c2nc3ccccc3c(S)c12`, for which the outcome was inactive. As for `Cc1nn(CCO)c2nc3ccccc3c(NCCCN(C)C)c12`, the result was inactive.

Regarding `CN(C)CCCNc1ccncc1`, the result was inactive.

A further data set relates to Mus musculus. The data set can be described thus: Induction of interferon level in CD-1 mouse serum at 400 mg/kg, po after 18 to 20 hrs by vesicular stomatitis virus plaque reduction assay. The format is functional, organism-based. Set-up: dose 400 mg/kg.
Details: not given
In short, it runs like this: as §2
On to `Cc1nn(C)c2nc3cc(C(N)=O)ccc3c(NCCCN(C)C)c12`, for which the result was inactive. In the case of `Cc1nn(C)c2nc3ccccc3c(N)c12`, the outcome was inactive. As to `Cc1nn(C)c2nc3ccccc3c(CCNCCCN(C)C)c12`, the outcome was inactive. `CC(=O)Nc1ccc2c(NCCCN(C)C)c3c(C)nn(C)c3nc2c1`: the result was inactive. As to `Cc1nsc2nc3ccccc3c(NCCCN(C)C)c12`, the result was inactive.

Turning to `Cc1nn(C)c2nc3c(cc12)CCCC3`, the result was inactive.

Regarding `Cc1nn(C)c2c1Cc1ccccc1N2`, the outcome was inactive. For the compound `Cc1nn(C)c2nc3ccccc3c(SCc3ccccc3)c12`, the result was inactive.

As for `Cc1nn(C)c2nc3cc(N)ccc3c(NCCCN(C)C)c12`, the result was inactive. Turning to `Cc1nn(C)c2nc3ccccc3c(NCCCO)c12`, the outcome was inactive. With `Cc1nn(C)c2nc3ccccc3cc12`, the outcome was inactive. Turning to `CCN(CC)CCCC(C)Nc1c2ccccc2nc2c1c(C)nn2C` (centres undefined), the outcome was inactive. In the case of `CSCCCNc1c2ccccc2nc2c1c(C)nn2C`, the result was inactive. For the compound `Cc1nn(C)c2nc3ccccc3c(NCCCCl)c12`, the result was inactive. On the same count and under the same terms, the entry for `Cc1nn(C)c2nc3c(cnn3C)c(NCCCN(C)C)c12` is “inactive”; for `Cc1nn(C)c2nc3c(c(C)nn3C)c(NCCCN(C)C)c12` it is “inactive”; for `Cc1cccc2c(NCCCN(C)C)c3ccccc3nc12` it is “inactive”. `Cc1nn(C)c2ncc(C(=O)O)c(NCCCN(C)C)c12`: the result was inactive. Turning to `Cc1nn(C)c2nc3ccccc3c(NCCC[S+](C)[O-])c12` (centres undefined), the result was inactive. As for `Cc1nn(C)c2nccc(NCCCN(C)C)c12`, the result was inactive. Turning to `Cc1nn(C)c2nc3cccc([N+](=O)[O-])c3c(NCCCN(C)C)c12`, the result was inactive. With `CNc1c2ccccc2nc2c1c(C)nn2C`, the result was inactive. The same measure, in the same setting: under `Cc1nn(C)c2nc3ccccc3c(Cl)c12` stands “inactive”; under `Cc1nn(C)c2nc3cccc(NCCCN(C)C)c3cc12`, “inactive”.

Another data set concerns Mus musculus. As to the kind of experiment: Toxicity in CD-1 mouse at 300 mg/kg, ip. The conditions noted are these: in vivo. Set-up: dose 300 mg/kg, route intraperitoneal. The format is organism-based.
With `Cc1nn(C)c2nc3ccccc3c(NCCCNC3CCCCC3)c12.Cl`, the Activity entry was “Toxic”.
